According to ChEMBL document CHEMBL3124843, “Synthesis, cytostatic, antimicrobial, and anti-HCV activity of 6-substituted 7-(het)aryl-7-deazapurine ribonucleosides” (J Med Chem, 2014):
Calls of active or inactive are those of the source. The rule behind the calls is not given here.

Tests used:
[1] = Cytotoxicity against human HuH7 cells infected with Hepatitis C virus subtype 2a; type: cell-based, Huh-7
Hepatitis C virus [2] = experiment: Antiviral activity against Hepatitis C virus subtype 2a infected in human HuH7 cells; type: functional, organism-based, Hepacivirus hominis; conditions: genotype 2a, Huh-7
[3] = Cytotoxicity against human HuH7 cells infected with Hepatitis C virus subtype 1b; type: cell-based, Huh-7
Hepatitis C virus [4] = experiment: Antiviral activity against Hepatitis C virus subtype 1b infected in human HuH7 cells; type: functional, organism-based, Hepacivirus hominis; conditions: genotype 1b, Huh-7
Candida tropicalis = experiment: Antifungal activity against Candida tropicalis after 48 hrs; type: functional, organism-based
Pichia kudriavzevii = experiment: Antifungal activity against Candida crusei after 48 hrs; type: functional, organism-based
Candida parapsilosis = experiment: Antifungal activity against Candida parapsilosis after 48 hrs; type: functional, organism-based
Candida albicans = experiment: Antifungal activity against Candida albicans after 48 hrs; type: functional, organism-based
Pseudomonas aeruginosa [5] = experiment: Antibacterial activity against multi-resistant Pseudomonas aeruginosa A/16575 after 24 hrs; type: functional, organism-based
Escherichia coli [6] = experiment: Antibacterial activity against multi-resistant Escherichia coli C/16702 after 24 hrs; type: functional, organism-based
[7] = tested on: Staphylococcus haemolyticus; experiment: Antibacterial activity against methicillin-resistant Staphylococcus haemolyticus A/16568 after 24 hrs; type: functional, organism-based
Staphylococcus aureus [8] = experiment: Antibacterial activity against methicillin-resistant Staphylococcus aureus MRSA 4591 after 24 hrs; type: functional, organism-based
Pseudomonas aeruginosa [9] = experiment: Antibacterial activity against Pseudomonas aeruginosa CCM 3955 after 24 hrs; type: functional, organism-based
Escherichia coli [10] = experiment: Antibacterial activity against Escherichia coli CCM 3954 after 24 hrs; type: functional, organism-based
Staphylococcus aureus [11] = experiment: Antibacterial activity against Staphylococcus aureus CCM 3953 after 24 hrs; type: functional, organism-based
Enterococcus faecalis = experiment: Antibacterial activity against Enterococcus faecalis CCM 4224 after 24 hrs; type: functional, organism-based
[12] = Antiproliferative activity against human HeLaS3 cells after 72 hrs by XTT assay; type: functional, cell-based; conditions: HeLa S3, 72 h
Summary of the method: (§1)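 Antiproliferative test on HL-60 promyelocytic leukemia and HeLa S3 cervical carcinoma cells growing in liquid suspension.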

HL-60 = experiment: Antiproliferative activity against human HL60 cells after 72 hrs by XTT assay; type: functional, cell-based; conditions: HL-60, 72 h; summary of the method: as §1
HepG2 = experiment: Antiproliferative activity against human HepG2 cells after 72 hrs by XTT assay; type: functional, cell-based; conditions: HepG2, 72 h
MRC5 = experiment: Cytostatic activity against human MRC5 cells after 72 hrs by MTT assay; type: ADME, cell-based; conditions: MRC5, 72 h
Summary of the method: (§2)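 IC50 is the concentration that cuts cell growth by 50%, read by quantitative metabolic MTT staining after a 3-day treatment. The resistant sublines were made by raising the concentration of the cytotoxic drug step by step. CEM-DNR-bulk (daunorubicin-selected) stably overexpresses mrp-1. K562-TAX (paclitaxel-selected) expresses only mdr-1. HCT116p53−/− carries null p53 alleles. BJ and MRC-5 are nonmalignant fibroblasts.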

BJ = experiment: Cytostatic activity against human BJ cells after 72 hrs by MTT assay; type: ADME, cell-based; summary of the method: as §2
HCT-116 [13] = experiment: Cytostatic activity against p53-deficient human HCT116 cells after 72 hrs by MTT assay; type: functional, cell-based; conditions: HCT-116, 72 h; summary of the method: as §2
HCT-116 [14] = experiment: Cytostatic activity against human HCT116 cells after 72 hrs by MTT assay; type: functional, cell-based; conditions: HCT-116, 72 h; summary of the method: as §2
A549 = experiment: Cytostatic activity against human A549 cells after 72 hrs by MTT assay; type: functional, cell-based; conditions: A549, 72 h; summary of the method: as §2
K562 [15] = experiment: Cytostatic activity against paclitaxel-resistant human K562 cells after 72 hrs by MTT assay; type: functional, cell-based; conditions: K562, 72 h; summary of the method: as §2
K562 [16] = experiment: Cytostatic activity against human K562 cells after 72 hrs by MTT assay; type: functional, cell-based; conditions: K562, 72 h; summary of the method: as §2
[17] = Cytostatic activity against human CEM-DNR-bulk cells after 72 hrs by MTT assay; type: functional, cell-based; summary of the method: as §2
CCRF-CEM = experiment: Cytostatic activity against human CCRF-CEM cells after 72 hrs by MTT assay; type: functional, cell-based; summary of the method: as §2

Row | SMILES | CC50 [1] [µM] | EC50 (Hepatitis C virus [2]) [µM] | CC50 [3] [µM] | EC50 (Hepatitis C virus [4]) [µM] | Activity (Candida tropicalis) | Activity (Pichia kudriavzevii) | Activity (Candida parapsilosis) | Activity (Candida albicans) | Activity (Pseudomonas aeruginosa [5]) | Activity (Escherichia coli [6]) | Activity [7] | Activity (Staphylococcus aureus [8]) | Activity (Pseudomonas aeruginosa [9]) | Activity (Escherichia coli [10]) | Activity (Staphylococcus aureus [11]) | Activity (Enterococcus faecalis) | IC50 [12] [µM] | IC50 (HL-60) [µM] | IC50 (HepG2) [µM] | IC50 (MRC5) [µM] | also measured
1 | CNc1ncnc2c1c(-c1ccsc1)cn2[C@@H]1O[C@H](CO)[C@@H](O)[C@H]1O | > 44 | > 44 | > 44 | > 44 | inactive | inactive | inactive | inactive | inactive | inactive | inactive | inactive | inactive | inactive | inactive | inactive | > 20 | > 20 | > 20 | > 100 | IC50 (BJ): > 100 µM; IC50 (HCT-116 [13]): > 20 µM; IC50 (HCT-116 [14]): > 20 µM; IC50 (A549): > 20 µM; IC50 (K562 [15]): > 20 µM; IC50 (K562 [16]): > 20 µM; IC50 [17]: > 20 µM; IC50 (CCRF-CEM): > 20 µM
2 | Cc1nc(N)c2c(-c3ccoc3)cn([C@@H]3O[C@H](CO)[C@@H](O)[C@H]3O)c2n1 | > 44 | > 44 | > 44 | > 44 | inactive | inactive | inactive | inactive | inactive | inactive | inactive | inactive | inactive | inactive | inactive | inactive | > 20 | > 20 | > 20 | > 100 | IC50 (BJ): > 100 µM; IC50 (HCT-116 [13]): > 20 µM; IC50 (HCT-116 [14]): > 20 µM; IC50 (A549): > 20 µM; IC50 (K562 [15]): > 20 µM; IC50 (K562 [16]): > 20 µM; IC50 [17]: > 20 µM; IC50 (CCRF-CEM): > 100 µM
3 | COc1ncnc2c1c(-c1ccccc1)cn2[C@@H]1O[C@H](CO)[C@@H](O)[C@H]1O | > 44 | > 44 | > 44 | 21 | inactive | inactive | inactive | inactive | inactive | inactive | inactive | inactive | inactive | inactive | inactive | inactive | > 20 | > 20 | > 20 | > 100 | IC50 (BJ): > 100 µM; IC50 (HCT-116 [13]): > 20 µM; IC50 (HCT-116 [14]): > 20 µM; IC50 (A549): > 20 µM; IC50 (K562 [15]): > 20 µM; IC50 (K562 [16]): > 20 µM; IC50 [17]: > 20 µM; IC50 (CCRF-CEM): > 20 µM
4 | Nc1nc(N)c2c(-c3cc4ccccc4o3)cn([C@@H]3O[C@H](CO)[C@@H](O)[C@H]3O)c2n1 | > 44 | 11.5 | > 44 | 5.58 | inactive | inactive | inactive | inactive | inactive | inactive | inactive | inactive | inactive | inactive | inactive | inactive | > 20 | > 15 | > 20 | 78.5 | IC50 (BJ): > 100 µM; IC50 (HCT-116 [13]): 14 µM; IC50 (HCT-116 [14]): > 20 µM; IC50 (A549): > 20 µM; IC50 (K562 [15]): > 20 µM; IC50 (K562 [16]): 18.6 µM; IC50 [17]: > 20 µM; IC50 (CCRF-CEM): > 20 µM
5 | COc1ncnc2c1c(-c1cc3ccccc3o1)cn2[C@@H]1O[C@H](CO)[C@@H](O)[C@H]1O | > 44 | 10.2 | > 44 | 2.64 | inactive | inactive | inactive | inactive | inactive | inactive | inactive | inactive | inactive | inactive | inactive | inactive | 9.24 | 4.47 | > 20 | 65.6 | IC50 (BJ): 22.4 µM; IC50 (HCT-116 [13]): 14.5 µM; IC50 (HCT-116 [14]): 13.8 µM; IC50 (A549): 17.7 µM; IC50 (K562 [15]): 13.1 µM; IC50 (K562 [16]): 20.9 µM; IC50 [17]: 10.8 µM; IC50 (CCRF-CEM): 5.37 µM
6 | O=c1[nH]cnc2c1c(-c1ccsc1)cn2[C@@H]1O[C@H](CO)[C@@H](O)[C@H]1O | > 44 | > 44 | > 44 | 14.3 | inactive | inactive | inactive | inactive | inactive | inactive | inactive | inactive | inactive | inactive | inactive | inactive | > 20 | 12 | > 15 | > 100 | IC50 (BJ): > 100 µM; IC50 (HCT-116 [13]): > 20 µM; IC50 (HCT-116 [14]): > 20 µM; IC50 (A549): > 20 µM; IC50 (K562 [15]): > 20 µM; IC50 (K562 [16]): > 20 µM; IC50 [17]: > 20 µM; IC50 (CCRF-CEM): 14.5 µM
7 | CN(C)c1ncnc2c1ccn2[C@@H]1O[C@H](CO)[C@@H](O)[C@H]1O | > 44 | 0.97 | > 44 | 0.27 | inactive | inactive | inactive | inactive | inactive | inactive | inactive | inactive | inactive | inactive | inactive | inactive | 10.6 | 0.87 | 1.81 | 58.2 | IC50 (BJ): 5.3 µM; IC50 (HCT-116 [13]): 5.09 µM; IC50 (HCT-116 [14]): 18.4 µM; IC50 (A549): > 20 µM; IC50 (K562 [15]): 0.89 µM; IC50 (K562 [16]): 5.28 µM; IC50 [17]: 2.6 µM; IC50 (CCRF-CEM): 0.63 µM
8 | Cc1nc(N)c2c(-c3cccs3)cn([C@@H]3O[C@H](CO)[C@@H](O)[C@H]3O)c2n1 | > 44 | > 44 | > 44 | > 44 | inactive | inactive | inactive | inactive | inactive | inactive | inactive | inactive | inactive | inactive | inactive | inactive | > 20 | > 20 | > 20 | > 100 | IC50 (BJ): > 100 µM; IC50 (HCT-116 [13]): > 20 µM; IC50 (HCT-116 [14]): > 20 µM; IC50 (A549): > 20 µM; IC50 (K562 [15]): > 20 µM; IC50 (K562 [16]): > 20 µM; IC50 [17]: > 20 µM; IC50 (CCRF-CEM): > 20 µM
